From ChEMBL document CHEMBL1138456 (J Med Chem, 2009)
Values after ≈ are worked out from the molar mass of the structure shown.

Legend:
[1] = Stability assessed as half life at pH 8.0 in presence of calf intestine alkaline phosphatase; assay type: ADME, tissue-based; settings: cattle
Outline: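 Prodrug in 50 mM sodium phosphate pH 7.4 was incubated with calf intestinal alkaline phosphatase (0.000125 units/µL) in 10 mM Tris pH 8.0 at 37 °C for 30 min. Reactions were quenched with NaCl and MeOH/acetonitrile, held on ice for 30 min and centrifuged. Dephosphorylation half-life is in minutes.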

[2] = Aqueous solubility in water by shake flask method; assay type: physicochemical
Outline: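 Solubility: about 5 mg solid per 1 mL deionized water, unbuffered, in triplicate. Samples were vortexed, sonicated and protected from light, then tumbled at 25 °C for 1 day. They were centrifuged, filtered and diluted, and analyzed by HPLC with UV detection at 215 nm.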

[3] = Chemical stability assessed as half life at pH 2 by HPLC; assay type: physicochemical; settings: buffer
[4] = Clearance in rat at 5 mg/kg, iv; assay type: ADME, organism-based; parameters: dose 5 mg/kg, route intravenous; settings: in vivo
[5] = Half life in rat at 5 mg/kg, iv; assay type: ADME, organism-based; parameters: dose 5 mg/kg, route intravenous; settings: in vivo
[6] = Chemical stability assessed as half life at pH 9 by HPLC; assay type: physicochemical; settings: buffer
[7] = Chemical stability assessed as half life at pH 7.4 by HPLC; assay type: physicochemical; settings: buffer
[8] = Chemical stability assessed as half life at pH 5 by HPLC; assay type: physicochemical; settings: buffer
[9] = Cmax in Sprague-Dawley rat plasma at 5 mg/kg, po coadministered with RTV; assay type: ADME, organism-based; parameters: dose 5 mg/kg, route oral
Outline: (§1)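 Male Sprague-Dawley-derived rats (0.25-0.35 kg, n = 3) were given oral gavage doses equivalent to 5 mg/kg parent (5 mg equiv/kg). Prodrugs were given in 5% dextrose in water. Parents were given in ethanol/propylene glycol formulation. For LPV species, a 5 mg/kg RTV gavage dose was given first. Plasma was analyzed by reversed-phase HPLC with an internal standard. Cmax is in µg/mL and AUC in µg·h/mL.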

[10] = AUC in Sprague-Dawley rat plasma at 5 mg/kg, po coadministered with RTV; assay type: ADME, organism-based; parameters: dose 5 mg/kg, route oral; outline: as §1
[11] = Cmax in po dosed Beagle dog at dose molar equivalent to 5 mg/kg RTV coadministered with LPV dosed as 5% dextrose containing solution; assay type: ADME, organism-based, Canis lupus familiaris; parameters: dose 5 mg/kg, route oral; settings: in vivo
Outline: (§2)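 Male and female beagle dogs (8-12 kg, n = 3) were dosed orally at 5 mg equiv/kg of parent. Parents were dissolved in 5% dextrose with 20% ethanol, 30% propylene glycol and 2 equiv methanesulfonic acid. Prodrugs were dissolved in 5% dextrose. Plasma was measured by reversed-phase HPLC with an internal standard. Cmax is in µg/mL and AUC in µg·h/mL.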

[12] = Cmax in po dosed Beagle dog at dose molar equivalent to 5 mg/kg RTV coadministered with LPV-OMP dosed as 5% dextrose containing solution; assay type: ADME, organism-based, Canis lupus familiaris; parameters: dose 5 mg/kg, route oral; settings: in vivo; outline: as §2
[13] = tested on: Rattus norvegicus; test: AUC in Sprague-Dawley rat plasma at 5 mg/kg, po; assay type: ADME, organism-based; parameters: dose 5 mg/kg, route oral; settings: in vivo; outline: as §1
[14] = AUC in po dosed Beagle dog at dose molar equivalent to 5 mg/kg RTV coadministered with LPV dosed as 5% dextrose containing solution; assay type: ADME, organism-based, Canis lupus familiaris; parameters: dose 5 mg/kg, route oral; settings: plasma; outline: as §2
[15] = AUC in po dosed Beagle dog at dose molar equivalent to 5 mg/kg RTV coadministered with LPV-OMP dosed as 5% dextrose containing solution; assay type: ADME, organism-based, Canis lupus familiaris; parameters: dose 5 mg/kg, route oral; settings: plasma; outline: as §2

| half-life [1] [min] | solubility thermodynamic [2] [mg/mL] | half-life [3] [min] | Structure (SMILES) | other results |
| --- | --- | --- | --- | --- |
| 7 | > 5 | 516 | CC(C)c1nc(CN(C)C(=O)N[C@H](C(=O)N[C@@H](Cc2ccccc2)C[C@H](OCOP(=O)([O-])[O-])[C@H](Cc2ccccc2)NC(=O)OCc2cncs2)C(C)C)cs1.[Na+].[Na+] |  |
| 13.9 | > 5 | 468 | Cc1cccc(C)c1OCC(=O)N[C@@H](Cc1ccccc1)[C@H](C[C@H](Cc1ccccc1)NC(=O)[C@H](C(C)C)N1CCCNC1=O)OCOP(=O)([O-])[O-].[Na+].[Na+] |  |
| 20.4 | > 5 | < 15 | Cc1cccc(C)c1OCC(=O)N[C@@H](Cc1ccccc1)[C@H](C[C@H](Cc1ccccc1)NC(=O)[C@H](C(C)C)N1CCCNC1=O)OC(C)OP(=O)([O-])[O-].[Na+].[Na+] (stereo not given in full) | half-life [6]: > 100 days; half-life [7]: 19 days; half-life [8]: 133 min |
|  | 0.007 (≈ 11.1 µM) |  | Cc1cccc(C)c1OCC(=O)N[C@@H](Cc1ccccc1)[C@@H](O)C[C@H](Cc1ccccc1)NC(=O)[C@H](C(C)C)N1CCCNC1=O [LOPINAVIR] | Cmax [9]: 1.55 µg/mL; AUC [10]: 9.28 µg·h/mL |

The remaining lines, values behind:

| Structure (SMILES) | half-life [1] [min] | solubility thermodynamic [2] [mg/mL] | half-life [3] [min] | other results |
| --- | --- | --- | --- | --- |
| CC(C)c1nc(CN(C)C(=O)N[C@H](C(=O)N[C@@H](Cc2ccccc2)C[C@H](OP(=O)([O-])[O-])[C@H](Cc2ccccc2)NC(=O)OCc2cncs2)C(C)C)cs1.[Na+].[Na+] |  |  |  | clearance [4]: 2.58 L/h/kg; half-life [5]: 13.8 min |
| CCCC(O[C@@H](C[C@H](Cc1ccccc1)NC(=O)[C@@H](NC(=O)N(C)Cc1csc(C(C)C)n1)C(C)C)[C@H](Cc1ccccc1)NC(=O)OCc1cncs1)OP(=O)([O-])[O-].[Na+].[Na+] (stereo not given in full) | 31.7 |  |  |  |
| CC(O[C@@H](C[C@H](Cc1ccccc1)NC(=O)[C@@H](NC(=O)N(C)Cc1csc(C(C)C)n1)C(C)C)[C@H](Cc1ccccc1)NC(=O)OCc1cncs1)OP(=O)([O-])[O-].[Na+].[Na+] (stereo not given in full) | 14.8 | > 5 | < 15 | half-life [6]: > 100 days; half-life [7]: 12 days; half-life [8]: 76 min |
| CC(C)c1nc(CN(C)C(=O)N[C@H](C(=O)N[C@@H](Cc2ccccc2)C[C@H](OC(OP(=O)([O-])[O-])C(C)C)[C@H](Cc2ccccc2)NC(=O)OCc2cncs2)C(C)C)cs1.[Na+].[Na+] (stereo not given in full) | > 30 |  |  |  |
| CC(C)c1nc(CN(C)C(=O)N[C@H](C(=O)N[C@@H](Cc2ccccc2)C[C@H](O)[C@H](Cc2ccccc2)NC(=O)OCc2cncs2)C(C)C)cs1 [RITONAVIR] |  |  |  | Cmax [11]: 1.32 µg/mL; Cmax [12]: 2.13 µg/mL; AUC [13]: 3.53 µg·h/mL; AUC [14]: 2.19 µg·h/mL; AUC [15]: 4.43 µg·h/mL |
